In ChEMBL document CHEMBL1149742, “Displacement activity of bisbenzylisoquinoline alkaloids at striatal 3H-SCH 23390 and 3H-raclopride binding sites” (J Nat Prod, 1992):
pIC50: −log10 of the molar value.

Legend:
D(1A) dopamine receptor = D(1A) dopamine receptor (Rattus norvegicus, UniProt P18901); test: Displacement of [3H]SCH23390 from dopamine D1 receptor in Wistar rat striatal membrane by liquid scintillation counting; assay type: cell membranes, Striatum
Summary of the method: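 Striata from male Wistar rats (200–250 g) homogenized in 50 mM Tris-HCl pH 7.4, centrifuged twice at 20,000 g, resuspended in Tris-Mg buffer (5 mM MgSO4, 0.5 mM EDTA, 0.02% ascorbic acid). 100 µg protein incubated 1 h at 25° with 0.25 nM [3H]SCH 23390 (final), compounds at 6 or 11 concentrations 10^-9–10^-4 M. Nonspecific binding with 30 µM SK&F 38393. GF/B filtration. IC50 with 95% confidence limits by Litchfield–Wilcoxon, 4–8 determinations per concentration.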

D(2) dopamine receptor = D(2) dopamine receptor (Rattus norvegicus, UniProt P61169); test: Displacement of [3H]raclopride from dopamine D2 receptor in Wistar rat striatal membrane by liquid scintillation counting; assay type: cell membranes, Striatum
Summary of the method: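 Male Wistar rat (200–250 g) striatal membranes, centrifuged four times at 20,000 g, resuspended in Tris-ions buffer (120 mM NaCl, 5 mM KCl, 1 mM CaCl2, 1 mM MgCl2, 0.1% ascorbic acid, pH 7.4). 200 µg protein incubated 1 h at 25° with 0.5 nM [3H]raclopride (final), compounds at 6 or 11 concentrations 10^-9–10^-4 M. Nonspecific binding with 50 µM apomorphine. GF/B filtration. IC50 by Litchfield–Wilcoxon, 4–8 determinations per concentration.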

Rattus norvegicus = species on record: Rattus norvegicus; test: Selectivity ratio of IC50 for dopamine D1 receptor in Wistar rat striatal membrane to IC50 for dopamine D2 receptor in Wistar rat striatal membrane; assay type: cell membranes

Sequence of D(1A) dopamine receptor (P18901 whole entry): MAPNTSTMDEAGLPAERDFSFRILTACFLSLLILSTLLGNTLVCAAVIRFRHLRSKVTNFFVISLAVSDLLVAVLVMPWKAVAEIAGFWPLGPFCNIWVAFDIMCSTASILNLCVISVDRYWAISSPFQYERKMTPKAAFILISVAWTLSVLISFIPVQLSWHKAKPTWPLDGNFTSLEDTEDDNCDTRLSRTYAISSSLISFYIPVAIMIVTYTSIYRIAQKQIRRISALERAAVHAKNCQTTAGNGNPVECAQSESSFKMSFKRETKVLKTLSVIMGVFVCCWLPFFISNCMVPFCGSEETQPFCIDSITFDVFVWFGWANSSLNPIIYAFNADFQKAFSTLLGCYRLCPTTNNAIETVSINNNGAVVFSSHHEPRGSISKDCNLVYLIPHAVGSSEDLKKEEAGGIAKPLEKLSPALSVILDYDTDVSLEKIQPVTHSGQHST
Sequence of D(2) dopamine receptor (P61169 whole entry): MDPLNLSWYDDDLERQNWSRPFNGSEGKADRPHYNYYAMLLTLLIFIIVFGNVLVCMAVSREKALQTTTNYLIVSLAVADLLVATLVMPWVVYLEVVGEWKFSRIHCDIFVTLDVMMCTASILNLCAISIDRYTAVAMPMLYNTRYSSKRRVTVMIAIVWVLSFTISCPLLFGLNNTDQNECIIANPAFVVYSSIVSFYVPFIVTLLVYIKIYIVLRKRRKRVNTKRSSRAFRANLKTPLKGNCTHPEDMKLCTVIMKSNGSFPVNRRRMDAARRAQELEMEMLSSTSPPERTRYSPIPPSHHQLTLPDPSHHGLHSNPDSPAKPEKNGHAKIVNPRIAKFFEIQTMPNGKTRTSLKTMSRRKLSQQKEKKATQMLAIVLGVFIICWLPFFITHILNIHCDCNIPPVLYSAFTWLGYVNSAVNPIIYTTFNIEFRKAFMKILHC

| Compound | pIC50 (D(1A) dopamine receptor) | pIC50 (D(2) dopamine receptor) | Ratio IC50 (Rattus norvegicus) |
| --- | --- | --- | --- |
| COc1ccc2cc1Oc1ccc(cc1)C[C@H]1c3cc(c(OC)cc3CCN1C)Oc1c(OC)c(OC)cc3c1[C@@H](C2)N(C)CC3 | 4.48 | 6.17 | 49.6 |
| COc1cc2c(cc1Oc1c(O)c(OC)cc3c1[C@H](Cc1ccc(OC)c(-c4cc(C=O)ccc4O)c1)N(C)CC3)C(=O)N(C)CC2 | < 4.52 | 5.00 | > 3 |
| COc1cc2c(cc1O)[C@@H](Cc1ccc(OC)c(Oc3ccc(C[C@H]4c5cc(O)c(OC)cc5CCN4C)cc3)c1)N(C)CC2 | 5.25 | 7.57 | 207 |
| COc1ccc2cc1Oc1ccc(cc1)C[C@H]1c3c(cc(OC)c(OC)c3Oc3cc4c(cc3OC)CCN(C)[C@@H]4C2)CCN1C | 4.41 | 4.55 | 1.4 |
| COc1cc2c(cc1OC)[C@@H](Cc1ccc(OC)c(Oc3ccc(C[C@H]4NCCc5cc(OC)c(OC)cc54)cc3)c1)N(C)CC2 | < 4.00 | < 4.00 | – |
| COc1ccc2cc1Oc1ccc(cc1)C[C@@H]1c3c(cc(OC)c(O)c3Oc3cc4c(cc3OC)CCN(C)[C@H]4C2)CCN1C (racemic) | 4.81 | 4.18 | 0.2 |
| COc1cc2c3cc1Oc1c(O)c(OC)cc4c1[C@H](Cc1ccc(OC)c(c1)-c1cc(ccc1O)C(=O)[C@H]3N(C)CC2)N(C)CC4 | 4.95 | 5.56 | 4 |
| COc1cc2c3cc1Oc1c(O)c(OC)cc4c1[C@H](Cc1ccc(OC)c(c1)-c1cc(ccc1O)C[C@H]3N(C)CC2)N(C)CC4 | < 4.00 | 5.50 | 31.4 |
| COc1ccc(C=O)cc1Oc1ccc(C[C@H]2c3c(cc(OC)c(OC)c3Oc3cc4c(cc3OC)CCN(C)C4=O)CCN2C)cc1 | < 4.52 | < 4.52 | – |

Further lines, results first:

| pIC50 (D(1A) dopamine receptor) | pIC50 (D(2) dopamine receptor) | Ratio IC50 (Rattus norvegicus) | Compound |
| --- | --- | --- | --- |
| < 4.00 | 4.09 | > 1.2 | COc1ccc(C[C@H]2c3c(cc(OC)c4c3Oc3cc5c(cc3O4)CCN(C)C5=O)CCN2C)cc1-c1cc(C=O)ccc1O |
| 4.04 | 4.79 | 5.6 | COc1cc2c3cc1Oc1c(O)c(OC)cc4c1[C@@H](C(=O)c1ccc(O)c(c1)-c1cc(ccc1OC)C[C@H]3N(C)CC2)N(C)CC4 |
| 5.98 | 6.52 | 3.5 | COc1cc2c(cc1O)[C@@H](Cc1ccc(O)c(Oc3ccc(C[C@H]4c5cc(O)c(OC)cc5CCN4C)cc3)c1)N(C)CC2 |
| < 4.00 | < 4.00 | – | COc1cc2c(cc1OC)[C@@H](Cc1ccc(Oc3cc(C[C@@H]4c5cc(OC)c(OC)cc5CCN4C)ccc3OC)cc1)N(C)CC2 |
| 5.25 | 5.84 | 3.9 | COc1cc2c(cc1OC)[C@@H](Cc1ccc(Oc3cc(C[C@H]4c5cc(OC)c(OC)cc5CCN4C)ccc3OC)cc1)N(C)CC2 |
